One experiment concerns heme oxygenase 1 (HO-1). Put plainly: Induction of heme oxygenase 1 in primary AML specimens. It counts as cell-based, human. To be noted: compared to vehicle-only control.
Experiment [1] concerns the target T1, P450BM3 variant V-H10(A87I) (Priestia megaterium, UniProt P14779, A181T/A185V/A198V/A291V/E253G/F206C/F88I/H237Q/L354V/P143S/R256S/S227R/T176I/V79N).
T1 sequence (P14779 1-1049 V79N/F88I/P143S/T176I/A181T/A185V/A198V/F206C/S227R/H237Q/E253G/R256S/A291V/L354V): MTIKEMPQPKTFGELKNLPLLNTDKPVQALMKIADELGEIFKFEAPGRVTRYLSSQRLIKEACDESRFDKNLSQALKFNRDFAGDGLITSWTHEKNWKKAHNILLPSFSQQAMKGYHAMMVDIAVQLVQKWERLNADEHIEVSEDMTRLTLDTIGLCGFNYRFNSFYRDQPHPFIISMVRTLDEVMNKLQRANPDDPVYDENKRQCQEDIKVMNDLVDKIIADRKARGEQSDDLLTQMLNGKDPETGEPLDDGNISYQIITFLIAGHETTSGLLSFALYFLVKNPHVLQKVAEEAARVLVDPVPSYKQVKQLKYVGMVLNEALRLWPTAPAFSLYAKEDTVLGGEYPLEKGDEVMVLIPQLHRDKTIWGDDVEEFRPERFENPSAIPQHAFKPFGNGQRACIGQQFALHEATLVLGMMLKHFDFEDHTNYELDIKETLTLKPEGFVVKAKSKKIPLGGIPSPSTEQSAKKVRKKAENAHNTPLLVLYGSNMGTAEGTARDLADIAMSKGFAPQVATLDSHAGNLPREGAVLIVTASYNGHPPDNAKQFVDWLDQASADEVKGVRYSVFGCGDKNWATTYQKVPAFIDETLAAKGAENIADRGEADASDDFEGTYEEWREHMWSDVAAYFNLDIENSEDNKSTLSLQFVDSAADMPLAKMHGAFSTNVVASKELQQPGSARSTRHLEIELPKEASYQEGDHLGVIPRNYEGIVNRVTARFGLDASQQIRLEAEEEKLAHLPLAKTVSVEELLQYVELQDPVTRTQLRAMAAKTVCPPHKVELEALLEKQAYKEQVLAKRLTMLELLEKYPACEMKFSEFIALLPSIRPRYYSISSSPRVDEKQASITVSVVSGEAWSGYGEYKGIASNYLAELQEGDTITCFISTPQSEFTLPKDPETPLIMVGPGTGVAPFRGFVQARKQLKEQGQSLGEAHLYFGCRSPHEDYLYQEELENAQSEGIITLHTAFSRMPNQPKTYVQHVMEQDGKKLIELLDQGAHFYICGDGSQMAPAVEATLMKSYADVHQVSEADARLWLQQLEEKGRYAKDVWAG
Put plainly: Heme spin shift binding of MCL to P450 variant V-H10. Also on record: species or system Bacillus megaterium. In outline:
(§1)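 Purified P450 (3 μM) in 50 mM potassium phosphate, pH 8.0, titrated with test compound (5–2000 μM) from a 50 mM ethanol stock. A difference spectrum (350–500 nm) was taken at each step. Absorbance change at 390/420 nm (high/low spin) was plotted against concentration, with KD from a nonlinear 1:1 binding fit. At least triplicate, room temperature.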

For experiment [2], the system named is AML04 primary AML specimen. In words: Cell viability of primary AML specimen AML04. Conditions: Homo sapiens, read-out: AML04 LC50. It counts as cell-based. In outline:
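Primary AML samples came from consenting donors. Live mononuclear cells were isolated on a Ficoll-Paque density gradient and cryopreserved, with 40–70% viability after thawing. Cells were kept at 37 °C, humidified, 5% CO2.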

In another experiment the target is T2, P450BM3 variant FL#62 (Priestia megaterium, UniProt P14779, A181T/A185V/A198V/A291V/A83V/E253G/F206C/F82S/F88A/H237Q/L354V/P143S/R256S/S227R/T176I/V79A).
T2 sequence (P14779 1-1049 V79A/F82S/A83V/F88A/P143S/T176I/A181T/A185V/A198V/F206C/S227R/H237Q/E253G/R256S/A291V/L354V): T1 sequence (P14779 1-1049 V79N/F88I/P143S/T176I/A181T/A185V/A198V/F206C/S227R/H237Q/E253G/R256S/A291V/L354V) with N79A, F82S, A83V, I88A
Put plainly: Heme spin shift binding of MCL to P450 variant FL#62. Also on record: species or system Bacillus megaterium. A digest of the protocol: as §1

Changes are numbered by the printed parent chain.

Regarding `C=C1C(=O)O[C@H]2[C@H]1CCC(C)=C1CC[C@@](C)(O)[C@@H]12` [MCL, micheliolide], the “induction of heme oxygenase 1 (HO-1)” value in the experiment on heme oxygenase 1 (HO-1) is recorded as “Dose-dependent induction”. For the same molecule, the Kd (as a rule, the constant that tells how readily two partners part at equilibrium) in experiment [1] is 1250 ± 54 µM; on P450BM3 variant FL#62, 61 ± 3 µM. Moreover, the CC50 in experiment [2] is 22.1 µM.

Source of the values: publication PMC8161485 (ACS Central Science, 2021).
